The species entered for data set [1] is Rattus norvegicus. The experiment in a line: Effect on CCh-induced salivation in Sprague-Dawley rat after 24 hrs. The data set is classed as ADME, organism-based. Conditions: in vivo. An outline of the steps: (§1)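 Anaesthetised, cannulated male Sprague-Dawley rats dosed once intratracheally; 24 h later CCh (30 μg/kg) given, with bronchoconstriction (airway pressure via transducer) and salivation (net weight gain of cotton balls in oral cavity) recorded together in the same animal.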

The test system of data set [2] is Rattus norvegicus. The experiment in a line: Bronchodilatory effect in it dosed Sprague-Dawley rat assessed as inhibition of CCh-induced bronchoconstriction after 24 hrs. Type of data set: functional. Conditions: read-out: ID50 (the source's name). An outline of the steps:
as §1

Data set [3] is filed under the species Rattus norvegicus. The experiment in a line: Ratio of ID50 for effect on CCh-induced salivation in Sprague-Dawley rat to ID50 for inhibition of CCh-induced bronchoconstriction Sprague-Dawley rat.
Data set [4] in a line: Drug uptake in it dosed Sprague-Dawley rat submandibular gland after 24 hrs. The data set is classed as ADME, organism-based. Conditions: in vivo.
A further data set relates to Lung. The experiment in a line: Drug uptake in it dosed Sprague-Dawley rat lung after 24 hrs. The data set is classed as ADME, organism-based. Conditions: in vivo, inhaled_or_intranasal.
The test system of data set [5] is Rattus norvegicus. The experiment in a line: Bronchodilatory effect in Sprague-Dawley rat assessed as inhibition of CCh-induced bronchoconstriction at 0.5 ug/kg, it after 24 hrs. Type of data set: functional. An outline of the steps:
(§2)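 Male Sprague-Dawley rats (250–400 g) anaesthetised with pentobarbital sodium (50 mg/kg i.p.), tracheally cannulated, given pancuronium bromide 0.2 mg/kg i.v. Compound given intratracheally at 0.5 μg/kg; CCh 30 μg/kg challenge at 0.25, 0.5, 2 or 24 h post-dose; airway pressure by pressure transducer. Inhibition expressed as mean percentage of control value, n = 3.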

For data set [6], the system named is Rattus norvegicus. The experiment in a line: Bronchodilatory effect in Sprague-Dawley rat assessed as inhibition of CCh-induced bronchoconstriction at 0.5 ug/kg, it after 0.5 hrs. Type of data set: functional. An outline of the steps:
as §2

In data set [7] the test system is Rattus norvegicus. The experiment in a line: Bronchodilatory effect in Sprague-Dawley rat assessed as inhibition of CCh-induced bronchoconstriction at 0.5 ug/kg, it after 2 hrs. Type of data set: functional. An outline of the steps: as §2
The target of data set [8] is T1, Muscarinic acetylcholine receptor M1 (Rattus norvegicus, UniProt P08482).
T1 sequence (P08482 whole entry): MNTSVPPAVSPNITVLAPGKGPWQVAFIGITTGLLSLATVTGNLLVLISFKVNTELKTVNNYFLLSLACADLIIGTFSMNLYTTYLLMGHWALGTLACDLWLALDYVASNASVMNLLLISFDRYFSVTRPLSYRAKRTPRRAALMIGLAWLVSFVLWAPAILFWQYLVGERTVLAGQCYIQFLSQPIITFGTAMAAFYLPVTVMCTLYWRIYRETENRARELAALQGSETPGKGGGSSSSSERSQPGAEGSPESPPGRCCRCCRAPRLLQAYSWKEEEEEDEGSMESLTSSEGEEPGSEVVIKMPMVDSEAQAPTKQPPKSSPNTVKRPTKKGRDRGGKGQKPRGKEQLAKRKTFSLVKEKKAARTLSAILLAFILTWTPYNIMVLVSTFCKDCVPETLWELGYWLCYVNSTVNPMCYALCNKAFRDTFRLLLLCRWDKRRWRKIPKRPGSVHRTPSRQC
The experiment in a line: Displacement of [3H]-NMS from Sprague-Dawley rat muscarinic M1 receptor in cortex membrane. The data set is classed as cell membranes. In general terms: Loss of bound radioactivity is the signal in a displacement assay; it reports binding, not function.

Data set [9] has as its target Muscarinic acetylcholine receptor M3 (Rattus norvegicus, UniProt P08483). The experiment in a line: Displacement of [3H]-NMS from Sprague-Dawley rat muscarinic M3 receptor in submandibular gland.
For data set [10], the system named is Rattus norvegicus. The experiment in a line: Bronchodilatory effect in Sprague-Dawley rat assessed as inhibition of CCh-induced bronchoconstriction at 0.5 ug/kg, it after 0.25 hrs. Type of data set: functional. An outline of the steps:
as §2

Data set [11] deals with T2, Muscarinic acetylcholine receptor M2 (Rattus norvegicus, UniProt P10980).
T2 sequence (P10980 whole entry): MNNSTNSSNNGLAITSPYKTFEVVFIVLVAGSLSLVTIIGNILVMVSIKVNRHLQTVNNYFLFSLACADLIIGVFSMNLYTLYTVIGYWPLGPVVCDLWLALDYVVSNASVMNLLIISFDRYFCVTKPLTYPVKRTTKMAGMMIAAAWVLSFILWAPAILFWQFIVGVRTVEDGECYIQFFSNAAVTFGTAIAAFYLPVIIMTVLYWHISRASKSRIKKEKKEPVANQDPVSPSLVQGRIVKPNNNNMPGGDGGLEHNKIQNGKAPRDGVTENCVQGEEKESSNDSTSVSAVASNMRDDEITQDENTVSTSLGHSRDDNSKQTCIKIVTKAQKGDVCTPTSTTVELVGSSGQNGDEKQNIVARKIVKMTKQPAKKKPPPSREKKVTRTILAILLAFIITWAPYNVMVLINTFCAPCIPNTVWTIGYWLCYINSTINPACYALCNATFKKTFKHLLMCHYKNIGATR
The experiment in a line: Displacement of [3H]-NMS from Sprague-Dawley rat muscarinic M2 receptor in heart.

In data set [12] the target is Muscarinic acetylcholine receptor M3 (Rattus norvegicus) (UniProt P08483). The experiment in a line: Displacement of [3H]-NMS from Sprague-Dawley rat muscarinic M3 receptor in submandibular gland measured after single/double washout.
Muscarinic acetylcholine receptor M3 (Rattus norvegicus), sequence (P08483 whole entry, looked up): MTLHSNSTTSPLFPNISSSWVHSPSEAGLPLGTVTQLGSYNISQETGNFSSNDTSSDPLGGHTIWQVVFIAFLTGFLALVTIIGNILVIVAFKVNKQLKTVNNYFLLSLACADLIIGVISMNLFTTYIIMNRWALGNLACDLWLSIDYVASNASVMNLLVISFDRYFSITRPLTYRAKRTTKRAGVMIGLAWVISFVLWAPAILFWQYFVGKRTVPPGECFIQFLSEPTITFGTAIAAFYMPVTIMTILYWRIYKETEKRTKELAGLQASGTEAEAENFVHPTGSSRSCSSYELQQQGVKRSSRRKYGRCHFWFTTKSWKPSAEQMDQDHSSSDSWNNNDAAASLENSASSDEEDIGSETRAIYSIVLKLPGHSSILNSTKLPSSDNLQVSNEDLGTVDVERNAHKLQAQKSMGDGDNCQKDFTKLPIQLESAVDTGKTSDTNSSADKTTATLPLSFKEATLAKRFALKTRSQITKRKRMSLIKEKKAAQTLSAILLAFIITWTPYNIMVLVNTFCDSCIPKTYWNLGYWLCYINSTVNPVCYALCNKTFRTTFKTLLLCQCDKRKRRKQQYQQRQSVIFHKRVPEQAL
For data set [13], the system named is Rattus norvegicus. The experiment in a line: Bronchodilatory effect in it dosed Sprague-Dawley rat assessed as inhibition of CCh-induced bronchoconstriction at 15 mins to 1 hr. Type of data set: functional, organism-based.

pKi: −log10 of the molar value. Activity calls are given as the source filed them. No cut-off for these calls is given here.

Muscarinic acetylcholine receptor M3, sequence (P08483 whole entry): as the sequence (P08483 whole entry, looked up) above

As to `O=C(O[C@H]1C[N+]2(CCCOc3ccccc3)CCC1CC2)C(O)(c1cccs1)c1cccs1.[Br-]` [ACLIDINIUM BROMIDE], the ID50 in the data set filed under Rattus norvegicus [1] came to 9.4 µg/kg. Besides, the ED50 in the data set with Rattus norvegicus [2] turned out to be 0.4 µg/kg. In addition, in the data set listed under Rattus norvegicus [3], the Ratio is recorded as 24.

The compound `C[N+]12CCC(OC(=O)Nc3ncsc3-c3cccc(Cl)c3)(CC1)CC2.[Br-]` registered an ID50 in the data set filed under Rattus norvegicus [1] of 4.2 µg/kg. Further, the Drug uptake result (in data set [4]; in the data set with Lung) was “Active” throughout. Also, the ED50 in the data set with Rattus norvegicus [2] came to 0.08 µg/kg. In addition, the Ratio in the data set filed under Rattus norvegicus [3] worked out at 53.

As usually defined, the inhibition in vivo is the percentage by which the read-out fell short of the control. For orientation: pKi means the negative decadic logarithm of the Ki, by convention in mol/L. Low readings indicate a high Ki, high ones a low Ki. In the case of `C[N+]12CCC(CC1)[C@@H](OC(=O)Nc1ncsc1-c1ccccc1)C2`, the inhibition in vivo at 0.0005 mg/kg in the data set with Rattus norvegicus [5] is 14%; with Rattus norvegicus [6] it was 62%; with Rattus norvegicus [7] it was 54%; with Rattus norvegicus [10], 74%. Further, the pKi in data set [8] was 9.43; in [9], 9.43; in data set [11] it was 8.92.

Consider `CC(C)[N+]1(C)C2CCC1CC(OC(=O)C(CO)c1ccccc1)C2` (stereo not drawn), for which the inhibition in vivo at 0.0005 mg/kg worked out at 15% with Rattus norvegicus [5], 85% with Rattus norvegicus [6], 83% in the data set with Rattus norvegicus [7] and 70% in the data set with Rattus norvegicus [10]. Moreover, the inhibition result in [12] is “inactive”.

As for `O=C(Nc1scnc1-c1ccccc1)O[C@H]1CN2CCC1CC2`, the pKi in [8] was 8.06; in data set [9], 7.92; in [11] it was 7.41.

On to `C[N+]12CCC(OC(=O)Nc3ncsc3-c3cccc(C(F)(F)F)c3)(CC1)CC2`, for which the pKi in data set [8] is 8.64; in [9] it was 8.74; in [11], 7.85.

Consider `C[N+]12CCC(OC(=O)Nc3ncsc3-c3ccccc3)(CC1)CC2`, for which the inhibition in vivo at 0.0005 mg/kg with Rattus norvegicus [5] came out at 61%. The pKi is 10.26 in [8], 10.19 in data set [9] and 9.92 in data set [11].

Regarding `C[N+]12CCC(CC1)[C@@H](OC(=O)Nc1ncsc1-c1cccc(Cl)c1)C2`, the inhibition in vivo at 0.0005 mg/kg in the data set with Rattus norvegicus [6] was 64%; in the data set on Rattus norvegicus [7] it was 50%; in the data set on Rattus norvegicus [10], 64%. Moreover, the pKi in data set [8] was 9.51; in data set [9], 9.60; in data set [11], 8.92.

For `O=C(Nc1ccccc1-c1ccccc1)OC12CCN(CC1)CC2`, the results for the pKi in [8], in [9] and in data set [11] were 9.49, 9.85 and 8.42, respectively.

As to `C[N+]1(C)[C@@H]2C[C@@H](OC(=O)C(O)(c3cccs3)c3cccs3)C[C@H]1[C@@H]1O[C@@H]12.O.[Br-]` [TIOTROPIUM BROMIDE], the inhibition in vivo at 0.0005 mg/kg in the data set on Rattus norvegicus [5] amounted to 78%; in the data set with Rattus norvegicus [6] it was 59%; with Rattus norvegicus [7] it was 83%; in the data set on Rattus norvegicus [10], 44%. The inhibition entry in [12] is “Active”. The same compound returned an ID50 in the data set listed under Rattus norvegicus [1] of 1.9 µg/kg. For the same compound, the Drug uptake entry (in [4]; in the data set on Lung) was “Active” throughout. Further, the pKi was 9.80 in [8], 9.52 in data set [9] and 9.82 in data set [11]. Besides, in the data set on Rattus norvegicus [2], the ED50 was 0.12 µg/kg. Also, the Ratio in the data set listed under Rattus norvegicus [3] stood at 16.

Take `C[N+]12CCC(OC(=O)Nc3ncsc3-c3cccc(Cl)c3)(CC1)CC2` [listing 1 of 2 here]: the inhibition entry in data set [12] was “inactive”. Further, the inhibition entry in the data set on Rattus norvegicus [13] is “Active”.

For the compound `O=C(Nc1ncoc1-c1ccccc1)O[C@H]1CN2CCC1CC2`, the figures for the pKi in data set [8], in [9] and in data set [11] were 8.06, 8.01 and 7.23, respectively.

`C[N+]12CCC(OC(=O)Nc3ncsc3-c3cc(Cl)cc(Cl)c3)(CC1)CC2`: the pKi in data set [8] was 9.92; in data set [9], 9.92; in data set [11], 9.19.

Consider `O=C(Nc1ccsc1-c1ccccc1)O[C@@H]1CN2CCC1CC2`, for which the pKi in data set [8] is 8.34; in [9], 8.40; in data set [11], 7.89.

Take `C[N+]12CCC(OC(=O)Nc3ccsc3-c3ccccc3)(CC1)CC2`: the inhibition in vivo at 0.0005 mg/kg was 78% with Rattus norvegicus [6], 86% in the data set on Rattus norvegicus [7] and 42% with Rattus norvegicus [10]. In addition, the pKi in data set [8] is 10.70; in data set [9] it was 10.70; in [11], 10.57.

Consider `O=C(Nc1ncsc1-c1ccccc1)OC12CCN(CC1)CC2`, for which the figures for the pKi in data set [8] and in [11] were 9.41 and 9.10, respectively.

As to `O=C(Nc1sccc1-c1ccccc1)OC12CCN(CC1)CC2`, the pKi in [8] was 9.48; in [9], 9.92; in [11] it was 8.85.

For the compound `C[N+]1(C)CCC(OC(=O)C(O)(c2ccccc2)C2CCCC2)C1.[Br-]` (stereo not drawn) [GLYCOPYRRONIUM BROMIDE], the inhibition entry with Rattus norvegicus [13] was “Active”. Further, the ED50 with Rattus norvegicus [2] was determined as 3.4 µg/kg.

On to `C[N+]12CCC(OC(=O)Nc3ncsc3-c3ccc(F)cc3)(CC1)CC2`, for which the pKi is 10.14 in data set [8], 10.00 in data set [9] and 9.68 in data set [11].

In the case of `O=C(Nc1ncsc1-c1ccccc1)O[C@H]1CN2CCC1CC2`, the results for the pKi in data set [8], in data set [9] and in data set [11] were 9.12, 9.03 and 8.72, respectively.

On to `C[N+]12CCC(OC(=O)Nc3ncsc3-c3cccc(Cl)c3)(CC1)CC2` [listing 2 of 2 here], for which the inhibition in vivo at 0.0005 mg/kg in the data set on Rattus norvegicus [5] turned out to be 82%; in the data set with Rattus norvegicus [6] it was 67%; in the data set with Rattus norvegicus [7], 84%; in the data set with Rattus norvegicus [10], 67%. Further, the pKi is 10.39 in data set [8], 10.31 in data set [9] and 10.28 in data set [11].

On to `O=C(Nc1ccsc1-c1ccccc1)O[C@H]1CN2CCC1CC2`, for which the pKi is 9.72 in data set [8], 9.72 in data set [9] and 9.09 in [11].

For `O=C(Nc1ccsc1-c1ccccc1)OC12CCN(CC1)CC2`, the pKi in [8] is 10.02; in data set [9] it was 10.25; in [11], 9.34.

In the case of `O=C(Nc1cscc1-c1ccccc1)OC12CCN(CC1)CC2`, the pKi is 9.29 in [8], 9.68 in [9] and 8.44 in data set [11].

The values above are taken from ChEMBL document CHEMBL3297703, “Novel quinuclidinyl heteroarylcarbamate derivatives as muscarinic receptor antagonists” (Bioorg Med Chem, 2014).
